According to ChEMBL document CHEMBL1764958, “Synthesis and biological evaluation of 3,7-diazabicyclo[4.3.0]nonan-8-ones as potential nootropic and analgesic drugs” (2011):
Calls of active or inactive are those of the source. The rule behind the calls is not given here.

Key:
Mus musculus [1] = experiment: Antiamnesic activity in ip dosed mouse assessed as reversal of scopolamine-induced amnesia after 20 mins by passive-avoidance test; assay type: functional; details: for minimal effective dose: Mus musculus, ip, 20 min, read-out: MED
Mus musculus [2] = experiment: Antiamnesic activity in mouse assessed as reversal of scopolamine-induced amnesia at 10 mg/kg, ip after 20 mins by passive-avoidance test; assay type: functional, organism-based; parameters: dose 10 mg/kg
Procedure, shortened: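 Mice; compounds dissolved in saline, given ip 20 min before the training session of the passive-avoidance test. Scopolamine injected immediately after punishment. Doses tested up to 10 mg/kg; activity read as reversal of scopolamine-induced amnesia at retention. Each value is the mean of 8-18 mice, compared against scopolamine-treated mice.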

Rattus norvegicus [3] = experiment: Antihyperalgesic activity in rat assessed as reversal of oxaliplatin-induced mechanical hyperalgesia at 10 mg.kg, ip by paw pressure test; assay type: functional, organism-based
Procedure, shortened: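 Rats received oxaliplatin 2.4 mg/kg ip on 5 consecutive days each week, for 15 injections totalling 36 mg/kg. Mechanical hyperalgesia was then measured by the paw-pressure test after a single ip dose of 10 mg/kg. Pregabalin 30 mg/kg po served as reference.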

Rattus norvegicus [4] = experiment: Antihyperalgesic activity in rat assessed as reversal of oxaliplatin-induced mechanical hyperalgesia at 50 to 100 mg.kg, iv by paw pressure test; assay type: functional
Mus musculus [5] = species on record: Mus musculus; experiment: Antihyperalgesic activity against streptozotocin-induced thermal hyperalgesia in mouse diabetic neuropathy model assessed as licking latency time after 45 mins by hot plate test (reference value: 9.3 +/- 1.2 sec)
Mus musculus [6] = species on record: Mus musculus; experiment: Antihyperalgesic activity against thermal hyperalgesia in saline treated mouse diabetic neuropathy model assessed as licking latency time after 15 mins by hot plate test (reference value: 18.1 +/- 1.1 sec)
Mus musculus [7] = species on record: Mus musculus; experiment: Antihyperalgesic activity against streptozotocin-induced thermal hyperalgesia in mouse diabetic neuropathy model assessed as licking latency time after 15 mins by hot plate test (reference value: 9.4 +/- 1.3 sec)
Mus musculus [8] = species on record: Mus musculus; experiment: Antihyperalgesic activity against streptozotocin-induced thermal hyperalgesia in mouse diabetic neuropathy model assessed as licking latency time after 60 mins by hot plate test (reference value: 10.4 +/- 1.2 sec)
Mus musculus [9] = species on record: Mus musculus; experiment: Antihyperalgesic activity against thermal hyperalgesia in saline treated mouse diabetic neuropathy model assessed as licking latency time after 45 mins by hot plate test (reference value: 17.8 +/- 1.5 sec)
Mus musculus [10] = species on record: Mus musculus; experiment: Antihyperalgesic activity against thermal hyperalgesia in saline treated mouse diabetic neuropathy model assessed as licking latency time after 30 mins by hot plate test (reference value: 18 +/- 1.5 sec)
Mus musculus [11] = species on record: Mus musculus; experiment: Antihyperalgesic activity against streptozotocin-induced thermal hyperalgesia in mouse diabetic neuropathy model assessed as licking latency time after 30 mins by hot plate test (reference value: 10.1 +/- 0.8 sec)
Mus musculus [12] = species on record: Mus musculus; experiment: Antihyperalgesic activity against thermal hyperalgesia in saline treated mouse diabetic neuropathy model assessed as licking latency time after 60 mins by hot plate test (reference value: 18.4 +/- 1.6 sec)

In the case of `CC(=O)NC1CCN(S(=O)(=O)C(C)C)CC1`, the minimal effective dose (Mus musculus [1]) is reported as 1 mg/kg.
Molecule `CC(=O)NC1CCN(C(=O)c2ccccc2)CC1` has a minimal effective dose (Mus musculus [1]) of 10 mg/kg.
`CC(C)S(=O)(=O)N1CC[C@@H]2NC(=O)C[C@@H]2C1` was tested, and the Activity (Mus musculus [2]) was “inactive”.
`O=C1CC2CN(S(=O)(=O)c3ccc(F)cc3)CCC2N1` (racemic; form 1) was tested, and the Activity (Rattus norvegicus [3]) was “Active”.
In the case of `O=C1CC2CN(S(=O)(=O)c3ccc(F)cc3)CCC2N1` (racemic; form 2), the Activity (Rattus norvegicus [3]) is reported as “Active”.
Work on `O=C1C[C@@H]2CN(S(=O)(=O)c3ccc(F)cc3)CC[C@@H]2N1` (relative stereo) yielded an MED (Mus musculus [1]) of 0.1 mg/kg.
For `O=C1C[C@@H]2CN(C(=O)c3ccccc3)CC[C@@H]2N1` (relative stereo), the minimal effective dose (Mus musculus [1]) was 3 mg/kg.
Work on `O=C1C[C@H]2CN(S(=O)(=O)c3ccc(F)cc3)CC[C@@H]2N1` (relative stereo) yielded an MED (Mus musculus [1]) of 1 mg/kg.
`O=C1C[C@H]2CN(C(=O)c3ccccc3)CC[C@@H]2N1` (relative stereo) was tested, and the minimal effective dose (Mus musculus [1]) was 3 mg/kg.
Molecule `CC(C)S(=O)(=O)N1CC[C@@H]2NC(=O)C[C@H]2C1` (relative stereo) has a minimal effective dose (Mus musculus [1]) of 10 mg/kg.
`O=C1C[C@@H]2CN(S(=O)(=O)c3ccc(F)cc3)CC[C@@H]2N1` (stereo in doubt; (+)-4) gave an Activity (Rattus norvegicus [4]) of 75%.
For `O=C1C[C@@H]2CN(S(=O)(=O)c3ccc(F)cc3)CC[C@@H]2N1` (stereo in doubt; (-)-4), the minimal effective dose (Mus musculus [1]) was 0.1 mg/kg.
Work on `O=C1C[C@H]2CN(S(=O)(=O)c3ccc(F)cc3)CC[C@@H]2N1` (stereo in doubt; (-)-7) yielded a minimal effective dose (Mus musculus [1]) of 1 mg/kg.
`O=C1O[C@H]([C@@H](O)CO)C(O)=C1O` [ASCORBIC ACID] was tested, and the Activity (Rattus norvegicus [4]) was 50%.
In the case of `O=C(O)CCCCC1CCSS1` (stereo not drawn) [LIPOIC ACID, ALPHA], the Activity (Rattus norvegicus [4]) is reported as 50%.
In the case of `NC(=O)CN1CCCC1=O` [PIRACETAM], the minimal effective dose (Mus musculus [1]) is reported as 30 mg/kg.
`CC(=O)NC1CCN(S(=O)(=O)c2ccc(F)cc2)CC1` [SAPUNIFIRAM] gave a Time (Mus musculus [5]) of 10.4 s, a Time (Mus musculus [6]) of 16.5 s and a Time (Mus musculus [7]) of 15.6 s. It also gave a Time (Mus musculus [8]) of 11.2 s, a minimal effective dose (Mus musculus [1]) of 0.01 mg/kg and a Time (Mus musculus [9]) of 16.3 s. The Activity (Rattus norvegicus [3]) was “inactive”, the Time (Mus musculus [10]) was 15.7 s and the Time (Mus musculus [11]) was 12.4 s. It also gave a Time (Mus musculus [12]) of 15.6 s.
